pIC50, pKi: −log10 of the molar value. Calls of active or inactive are those of the source. The rule behind the calls is not given here.
Key:
[1] = target: T1, Tyrosine-protein phosphatase non-receptor type 1 (Homo sapiens, UniProt P18031); assay: Inhibition of human recombinant PTP1B expressed in Escherichia coli TB1 using p-nitrophenylphosphate as substrate
T1 sequence (P18031 whole entry): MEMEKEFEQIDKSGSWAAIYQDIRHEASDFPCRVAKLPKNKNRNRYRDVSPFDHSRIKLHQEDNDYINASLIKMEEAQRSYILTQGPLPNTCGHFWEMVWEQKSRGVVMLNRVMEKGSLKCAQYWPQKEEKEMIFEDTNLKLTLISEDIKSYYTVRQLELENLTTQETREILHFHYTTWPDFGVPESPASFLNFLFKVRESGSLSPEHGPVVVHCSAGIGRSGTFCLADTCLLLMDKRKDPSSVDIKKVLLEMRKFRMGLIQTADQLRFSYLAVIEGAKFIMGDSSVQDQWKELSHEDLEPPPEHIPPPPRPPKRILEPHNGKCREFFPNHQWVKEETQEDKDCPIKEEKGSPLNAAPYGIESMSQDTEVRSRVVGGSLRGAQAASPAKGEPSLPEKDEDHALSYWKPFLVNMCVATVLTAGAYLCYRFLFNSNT

Homo sapiens [2] = organism: Homo sapiens; assay: Selectivity ratio of IC50 for human recombinant LMW-PTP IF2 to IC50 for human recombinant LMW-PTP IF1
[3] = target: T2, Tyrosine-protein phosphatase non-receptor type 1 (Homo sapiens) (UniProt P18031); assay: Reversible inhibition of human recombinant PTP1B expressed in Escherichia coli TB1 using p-nitrophenylphosphate as substrate assessed as residual activity at 25 times IC50 after 1 hr measured after 400 fold dilution
T2 sequence (whole entry): T1 sequence (P18031 whole entry)
Procedure, shortened: (§1)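 Reversibility: PTP1B preincubated 1 h at 37 °C with at least 25-fold […], DMSO in controls; mixture then diluted 400-fold in assay buffer and residual activity measured on p-nitrophenylphosphate; three replicates, mean ± SE.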

[4] = target: T3, Low molecular weight phosphotyrosine protein phosphatase (Homo sapiens, UniProt P24666); assay: Inhibition of human recombinant LMW-PTP IF1 expressed in Escherichia coli TB1 using p-nitrophenylphosphate as substrate
T3 sequence (P24666 whole entry): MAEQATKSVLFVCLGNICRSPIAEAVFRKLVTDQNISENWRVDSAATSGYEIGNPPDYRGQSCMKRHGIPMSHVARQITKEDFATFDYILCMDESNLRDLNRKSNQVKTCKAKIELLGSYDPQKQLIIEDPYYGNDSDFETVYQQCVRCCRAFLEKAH

[5] = target: T3, Low molecular weight phosphotyrosine protein phosphatase; assay: Inhibition of human recombinant LMW-PTP IF2 expressed in Escherichia coli TB1 using p-nitrophenylphosphate as substrate
[6] = Cytotoxicity against mouse C2C12 cells expressing PTP1B, TC-PTP, LMW-PTP and insulin receptor assessed as cell viability after 2 hrs by MTT assay; type: cell-based; design: concentration or dose not given beside the values; conditions: read-out: Activity
Procedure, shortened: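 C2C12 myoblasts differentiated 4 days in DMEM with 2% horse serum, serum-starved 20 h; myotubes then given MTT (0.5 mg/ml final) for 2 h at 37 °C, lysed in DMSO, formazan read at 570 nm; three replicates relative to control.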

[7] = target: T4, Tyrosine-protein phosphatase non-receptor type 1 (Mus musculus) (UniProt P35821); assay: Inhibition of PTP1B in mouse C2C12 cells assessed as increase of insulin receptor beta phosphorylation at 25 uM after 90 mins; type: cell-based
T4 sequence (whole entry): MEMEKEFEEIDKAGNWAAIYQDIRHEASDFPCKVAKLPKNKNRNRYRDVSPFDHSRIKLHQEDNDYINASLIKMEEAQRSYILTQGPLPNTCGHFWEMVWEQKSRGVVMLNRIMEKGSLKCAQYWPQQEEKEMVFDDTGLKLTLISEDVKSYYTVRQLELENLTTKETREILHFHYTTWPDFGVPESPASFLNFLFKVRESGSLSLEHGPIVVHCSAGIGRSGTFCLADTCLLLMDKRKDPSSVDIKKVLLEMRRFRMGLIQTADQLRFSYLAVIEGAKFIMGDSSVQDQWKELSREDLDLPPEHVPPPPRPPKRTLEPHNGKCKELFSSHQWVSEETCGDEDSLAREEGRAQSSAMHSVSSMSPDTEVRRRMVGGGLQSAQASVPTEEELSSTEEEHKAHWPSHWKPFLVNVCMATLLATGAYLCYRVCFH
Procedure, shortened: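 Differentiated, 20 h serum-starved C2C12 myotubes exposed to 25 µM compound (DMSO 1.2% final) for 90 min at 37 °C, insulin 10 nM 30 min as positive control; lysates run on SDS-PAGE, Western blot for phospho-insulin receptor β with actin loading control, densitometry; three replicates, p<0.05 versus control.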

[8] = target: T5, Tyrosine-protein phosphatase non-receptor type 2 (Homo sapiens, UniProt P17706); assay: Inhibition of TC-PTP (unknown origin) purchased from New England Biolabs using p-nitrophenylphosphate as substrate
T5 sequence (P17706 whole entry): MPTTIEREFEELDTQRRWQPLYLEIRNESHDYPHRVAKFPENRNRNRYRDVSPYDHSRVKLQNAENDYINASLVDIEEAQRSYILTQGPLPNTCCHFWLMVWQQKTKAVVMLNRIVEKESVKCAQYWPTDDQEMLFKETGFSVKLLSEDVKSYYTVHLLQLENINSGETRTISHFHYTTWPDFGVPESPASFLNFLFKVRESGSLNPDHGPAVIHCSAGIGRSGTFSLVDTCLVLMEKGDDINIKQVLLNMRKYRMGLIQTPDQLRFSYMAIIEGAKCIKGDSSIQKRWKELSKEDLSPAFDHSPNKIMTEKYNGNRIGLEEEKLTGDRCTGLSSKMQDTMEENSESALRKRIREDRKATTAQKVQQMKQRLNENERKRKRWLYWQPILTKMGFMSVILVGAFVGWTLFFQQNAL

Homo sapiens [9] = organism: Homo sapiens; assay: Selectivity ratio of IC50 for human recombinant LMW-PTP IF2 to IC50 for human recombinant PTP1B
Homo sapiens [10] = organism: Homo sapiens; assay: Selectivity ratio of IC50 for human recombinant LMW-PTP IF1 to IC50 for human recombinant PTP1B
[11] = target: T4, Tyrosine-protein phosphatase non-receptor type 1 (Mus musculus); assay: Inhibition of PTP1B in mouse C2C12 cells assessed as increase of 2-deoxy-D-1,2-[3H]-glucose at 25 uM after 90 mins by beta-scintillation counting; type: cell-based
Procedure, shortened: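 Serum-starved differentiated C2C12 myotubes treated 90 min with 25 µM compound (1.2% DMSO) or 30 min with 10 nM insulin, then 0.1 µCi 2-deoxy-D-[1,2-3H]glucose in Ringer-Hepes for 15 min at 37 °C; cold PBS wash, 0.2 M NaOH lysis, scintillation counting normalized to Bradford protein; three replicates.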

[12] = target: T2, Tyrosine-protein phosphatase non-receptor type 1 (Homo sapiens); assay: Partial reversible inhibition of human recombinant PTP1B expressed in Escherichia coli TB1 using p-nitrophenylphosphate as substrate assessed as residual activity at 25 times IC50 after 1 hr measured after 400 fold dilution; procedure, shortened: as §1
Homo sapiens [13] = organism: Homo sapiens; assay: Selectivity ratio of IC50 for TC-PTP (unknown origin) to IC50 for human recombinant PTP1B
Procedure, shortened: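 Commercial T-cell PTP assayed on p-nitrophenylphosphate at 37 °C, pH 7.0 β,β-dimethylglutarate buffer with 1 mM EDTA and 5 mM DTT; stopped with 1 M KOH, absorbance at 400 nm; IC50 from ratio of activity with and without inhibitor versus inhibitor concentration. Ratio lines pair this with recombinant human PTP1B measured the same way.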

[14] = target: T1, Tyrosine-protein phosphatase non-receptor type 1; assay: Mixed type inhibition of human recombinant PTP1B expressed in Escherichia coli TB1 using p-nitrophenylphosphate as substrate by Double reciprocal plot analysis
Procedure, shortened: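 PTP1B (human, GST fusion from pGEX-2T in E. coli TB1, thrombin-cleaved, gel-filtered) assayed at 37 °C, pH 7.0 β,β-dimethylglutarate buffer with 1 mM EDTA and 5 mM DTT, p-nitrophenylphosphate at seven final concentrations (0.5–25 mM) with increasing inhibitor; KOH-stopped, A400. Inhibition type from double reciprocal plots; Ki from apparent Km vs inhibitor concentration; triplicate initial rates.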

Compound: COc1ccc(/C=C2\SC(=O)N(Cc3ccc(C(=O)O)cc3)C2=O)cc1OCCc1ccccc1
- pIC50 [1]: 4.61
- Ratio IC50 (Homo sapiens [2]): > 2
- Activity [3]: 80%
- pIC50 [4]: < 4.30
- pIC50 [5]: < 4.30
- viability at 2 h [6]: ≥ 80%
- inhibition [7]: Active
- pIC50 [8]: 4.77

Compound: O=C(O)c1ccc(CN2C(=O)S/C(=C\c3cccc(OCCc4ccccc4)c3)C2=O)cc1
- Ratio IC50 (Homo sapiens [9]): > 2
- pIC50 [1]: 5.02
- Ratio IC50 (Homo sapiens [2]): > 2
- Activity [3]: 80%
- pIC50 [4]: 4.70
- pIC50 [5]: < 4.30
- Ratio IC50 (Homo sapiens [10]): > 2
- viability at 2 h [6]: 60%
- inhibition [11]: Active
- pIC50 [8]: 5.14

Compound: O=C(O)c1ccc(CN2C(=O)/C(=C/c3cccc(OCCc4ccccc4)c3)S/C2=N\c2ccccc2)cc1
- Ratio IC50 (Homo sapiens [9]): > 2
- pIC50 [1]: 5.34
- Activity [12]: 50%
- Ratio IC50 (Homo sapiens [2]): > 2
- pIC50 [4]: 4.96
- pIC50 [5]: 4.57
- Ratio IC50 (Homo sapiens [10]): > 2
- viability at 2 h [6]: ≥ 80%
- inhibition [11]: inactive
- pIC50 [8]: 5.72

Compound: COc1cc(/C=C2\S/C(=N\c3ccccc3)N(Cc3ccc(C(=O)O)cc3)C2=O)ccc1OCc1ccccc1
- Ratio IC50 (Homo sapiens [9]): > 2
- pIC50 [1]: 5.80
- Ratio IC50 (Homo sapiens [2]): > 2
- Activity [3]: 80%
- pIC50 [4]: 5.35
- pIC50 [5]: 5.00
- Ratio IC50 (Homo sapiens [10]): > 2
- viability at 2 h [6]: ≥ 80%
- inhibition [11]: inactive
- pIC50 [8]: 5.29
- Ratio IC50 (Homo sapiens [13]): 2

Compound: COc1ccc(/C=C2\SC(=O)N(Cc3ccc(C(=O)O)cc3)C2=O)cc1OCc1ccccc1
- Ratio IC50 (Homo sapiens [9]): > 2
- pIC50 [1]: 5.40
- Ratio IC50 (Homo sapiens [2]): > 2
- Activity [3]: 80%
- pIC50 [4]: 4.65
- pIC50 [5]: < 4.30
- Ratio IC50 (Homo sapiens [10]): > 2
- viability at 2 h [6]: ≥ 80%
- inhibition [7]: Active
- pIC50 [8]: 4.90
- Ratio IC50 (Homo sapiens [13]): 2

Compound: COc1cc(/C=C2\SC(=O)N(Cc3ccc(C(=O)O)cc3)C2=O)ccc1OCc1ccccc1
- Ratio IC50 (Homo sapiens [9]): > 2
- pIC50 [1]: 5.34
- Ratio IC50 (Homo sapiens [2]): > 2
- Activity [3]: 80%
- pIC50 [4]: 4.99
- pIC50 [5]: < 4.30
- Ratio IC50 (Homo sapiens [10]): > 2
- viability at 2 h [6]: ≥ 80%
- inhibition [7]: Active
- pIC50 [8]: 5.46

Compound: COc1cc(/C=C2\S/C(=N\c3ccccc3)N(Cc3ccc(C(=O)O)cc3)C2=O)ccc1OCCc1ccccc1
- Ratio IC50 (Homo sapiens [9]): > 2
- pIC50 [1]: 5.55
- Ratio IC50 (Homo sapiens [2]): > 2
- Activity [3]: 80%
- pIC50 [4]: 4.97
- pIC50 [5]: 4.71
- Ratio IC50 (Homo sapiens [10]): > 2
- viability at 2 h [6]: ≥ 80%
- pKi [14]: 5.82
- inhibition [7]: Active
- pIC50 [8]: 5.47

Compound: COc1ccc(/C=C2\S/C(=N\c3ccccc3)N(Cc3ccc(C(=O)O)cc3)C2=O)cc1OCc1ccccc1
- Ratio IC50 (Homo sapiens [9]): > 2
- pIC50 [1]: 5.41
- Activity [12]: 50%
- Ratio IC50 (Homo sapiens [2]): > 2
- pIC50 [4]: 5.04
- pIC50 [5]: < 4.30
- Ratio IC50 (Homo sapiens [10]): > 2
- viability at 2 h [6]: ≥ 80%
- pIC50 [8]: 5.40

Compound: O=C(O)c1ccc(CN2C(=O)S/C(=C\c3ccc(OCc4ccccc4)c(F)c3)C2=O)cc1
- Ratio IC50 (Homo sapiens [9]): > 2
- pIC50 [1]: 5.12
- Ratio IC50 (Homo sapiens [2]): > 2
- Activity [3]: 80%
- pIC50 [4]: 4.46
- pIC50 [5]: < 4.30
- Ratio IC50 (Homo sapiens [10]): > 2
- viability at 2 h [6]: ≥ 80%
- inhibition [7]: Active
- pIC50 [8]: 4.97

Compound: O=C(O)c1ccc(CN2C(=O)/C(=C/c3ccc(OCc4ccccc4)c(F)c3)S/C2=N\c2ccccc2)cc1
- Ratio IC50 (Homo sapiens [9]): > 2
- pIC50 [1]: 5.66
- Activity [12]: 50%
- Ratio IC50 (Homo sapiens [2]): > 2
- pIC50 [4]: 5.48
- pIC50 [5]: 4.81
- Ratio IC50 (Homo sapiens [10]): > 2
- viability at 2 h [6]: ≥ 80%
- inhibition [11]: Active
- inhibition [7]: Active
- pIC50 [8]: 6.10

Source: ChEMBL document CHEMBL3098122, “Synthesis, biological activity and structure-activity relationships of new benzoic acid-based protein tyrosine phosphatase inhibitors endowed with insulinomimetic effects in mouse C2C12 skeletal muscle cells” (Eur J Med Chem, 2014)
